Test [1] deals with T1, Hydroxycarboxylic acid receptor 3 (Homo sapiens, UniProt P49019). In words: Agonist activity at human GPR109b […] assessed as decrease in intracellular cAMP level upto 50 uM by HTRF assay. In kind it is functional, cell-based. (In general: Changes in cAMP serve as a functional read-out for many G protein-coupled receptors.)
Test [2] has as its target T1, Hydroxycarboxylic acid receptor 3. In words: Agonist activity at human GPR109b expressed in human adipocytes assessed as decrease in intracellular cAMP level by HTRF assay. The class given is functional, cell-based. The procedure, abridged:
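Whole-cell cAMP Dynamic2 HTRF assay at GPR109b. Results are given as pEC50, the negative log of molar EC50, with log SD errors and n in parentheses. Compounds with no response are marked not active. Efficacy is judged relative to niacin.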

Test [3] has as its system Rattus norvegicus. Nature of the test: Reduction in 4-fluoro-5-methyl-pyrazole-3-carboxylic acid-induced plasma free fatty acid level in fasted male Sprague-Dawley rat at 1 mg/kg. The class given is functional, organism-based. Set-up: dose 1 mg/kg. The gist of the method:
(§1)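 Fasted male Sprague–Dawley rats dosed orally at 0.1, 1 or 10 mg/kg. Plasma free fatty acid levels are followed over time, with 10 mg/kg oral niacin as the comparator.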

The test system of test [4] is Rattus norvegicus. In words: Reduction in 4-fluoro-5-methyl-pyrazole-3-carboxylic acid-induced plasma free fatty acid level in fasted male Sprague-Dawley rat at 10 mg/kg. The class given is functional, organism-based. Set-up: dose 10 mg/kg. The procedure, abridged:
as §1

The subject of another test is Mus musculus. Nature of the test: Effect on cutaneous flushing response in C57BL/6 mouse at 100 mg/kg. The class given is functional, organism-based. Set-up: dose 100 mg/kg. The gist of the method:
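Male C57 Bl/6 mice given 100 mg/kg. Cutaneous vasodilation is measured as a surrogate for flushing.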

SMILES strings stand for the structures. Calls of active or inactive are those of the source. The rule behind the calls is not given here.

T1 sequence (P49019 whole entry): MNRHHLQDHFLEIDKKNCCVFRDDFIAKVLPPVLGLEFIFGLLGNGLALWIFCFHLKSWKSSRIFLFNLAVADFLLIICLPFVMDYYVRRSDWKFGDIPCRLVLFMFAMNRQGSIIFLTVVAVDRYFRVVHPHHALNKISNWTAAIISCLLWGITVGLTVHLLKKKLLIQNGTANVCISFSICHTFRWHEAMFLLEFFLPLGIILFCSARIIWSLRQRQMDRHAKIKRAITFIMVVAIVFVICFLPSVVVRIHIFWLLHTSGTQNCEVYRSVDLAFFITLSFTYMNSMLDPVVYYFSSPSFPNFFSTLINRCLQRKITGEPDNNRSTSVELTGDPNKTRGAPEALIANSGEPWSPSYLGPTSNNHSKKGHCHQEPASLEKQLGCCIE

With `CCCCc1[nH]nc(C(=O)O)c1Br`, the result in test [1] and in test [2] was inactive. For `CCCCc1[nH]nc(-c2nnn[nH]2)c1F`, the outcome in test [1] and in test [2] was inactive. For `CCc1[nH]nc(C(=O)O)c1F`, the result in test [1] and in test [2] was inactive.

Consider `CCCCc1cc(-c2nnn[nH]2)n[nH]1`, for which, in test [2] (read-out: Log EC50 (converted)), the EC50 is 7.59 µM. `CCCc1cc(-c2nnn[nH]2)n[nH]1`: the EC50 in test [2] (read-out: EC50) is 860 µM; in test [2] (read-out: Log EC50 (converted)), 0.724 µM. As for `Cc1cc(C(=O)O)n[nH]1`, the outcome in test [1] and in test [2] was inactive. For the molecule `CCCCc1cc(C(=O)O)n[nH]1`, the EC50 in test [2] (read-out: Log EC50 (converted)) is 11.7 µM.

For `O=C(O)c1cc(C2CCC2)n[nH]1`, the outcome in test [1] and in test [2] was inactive. `O=C(O)c1cccnc1` [NIACIN]: the concentration for a half-maximal effect (EC50) in test [2] (read-out: Log EC50 (converted)) was 75.9 µM.

As for `CCCc1cc(C(=O)O)n[nH]1`, the outcome in test [1] and in test [2] was inactive. As to `O=C(O)c1cc(C2CC2)n[nH]1`, the outcome in test [1] and in test [2] was inactive. As for `CCc1[nH]nc(C(=O)O)c1C`, the outcome in test [1] and in test [2] was inactive. Consider `Cc1cc(-c2nnn[nH]2)n[nH]1`, for which the outcome in test [1] was inactive. Take `c1c(-c2nnn[nH]2)n[nH]c1C1CC1`: the concentration giving a half-maximal response (EC50) in test [2] (read-out: EC50) was 3.6 µM; in test [2] (read-out: Log EC50 (converted)), 3.24 µM. In the case of `CC(C)c1cc(C(=O)O)n[nH]1`, the EC50 in test [2] (read-out: Log EC50 (converted)) was 41.7 µM. `Cc1[nH]nc(C(=O)O)c1F`: the result in the test on Rattus norvegicus [3], in the test with Rattus norvegicus [4] and in the test with Mus musculus was Active. For the same molecule, the outcome in test [1] and in test [2] was inactive. `CCc1[nH]nc(-c2nnn[nH]2)c1F`: the concentration for a half-maximal effect (EC50) in test [2] (read-out: Log EC50 (converted)) was 12.3 µM. As to `Fc1c(-c2nnn[nH]2)n[nH]c1C1CC1`, the result in test [1] and in test [2] was inactive.

For the molecule `CCc1cc(C(=O)O)[nH]n1`, the outcome in test [1] and in test [2] was inactive.

For `CCCCc1[nH]nc(C(=O)O)c1F`, the outcome in test [1] and in test [2] was inactive.

Take `CC(C)c1cc(-c2nnn[nH]2)n[nH]1`: in test [1], the result was inactive. Turning to `Cc1[nH]nc(-c2nnn[nH]2)c1F`, the outcome in test [1] and in test [2] was inactive. As for `O=C(O)c1n[nH]c(C2CC2)c1F`, the result in test [1] and in test [2] was inactive.

For the molecule `O=C(O)c1cc[nH]n1`, the result in test [1] and in test [2] was inactive.

For `CCCCCc1cc(C(=O)O)[nH]n1`, the EC50 in test [2] (read-out: Log EC50 (converted)) was 18.6 µM. For the molecule `c1cc(-c2nnn[nH]2)n[nH]1`, in test [1], the outcome was inactive. With `Cc1[nH]nc(C(=O)O)c1Cl`, the result in test [1] and in test [2] was inactive.

In general, EC50 refers to the concentration at which the effect is half-maximal.

These data come from ChEMBL document CHEMBL1137460, “Fluorinated pyrazole acids are agonists of the high affinity niacin receptor GPR109a” (Bioorg Med Chem Lett, 2007).
